Compounds with a hit are over-represented: about 2.5% of the library has one in this group of screens.
SR-BI DiI inh = inhibitors of SR-BI mediated HDL lipid uptake, primary screen, ldlA[mSR-BI] cells, fluorescence, single point. Scavenger receptor class B member 1 (Mus musculus), Q61009. ldlA[mSR-BI] CHO cells, DiI-HDL uptake fluorescence, 3 h. inhibition, % at 12.5 µM. 0.96% of 320,000 active;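 active means mean replicate inhibition of at least 70% and a set share of replicates each scoring 70 or more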;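 further: 0% = median of neutral control wells and 100% = median of positive control wells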
Target sequence (Q61009 whole entry, looked up): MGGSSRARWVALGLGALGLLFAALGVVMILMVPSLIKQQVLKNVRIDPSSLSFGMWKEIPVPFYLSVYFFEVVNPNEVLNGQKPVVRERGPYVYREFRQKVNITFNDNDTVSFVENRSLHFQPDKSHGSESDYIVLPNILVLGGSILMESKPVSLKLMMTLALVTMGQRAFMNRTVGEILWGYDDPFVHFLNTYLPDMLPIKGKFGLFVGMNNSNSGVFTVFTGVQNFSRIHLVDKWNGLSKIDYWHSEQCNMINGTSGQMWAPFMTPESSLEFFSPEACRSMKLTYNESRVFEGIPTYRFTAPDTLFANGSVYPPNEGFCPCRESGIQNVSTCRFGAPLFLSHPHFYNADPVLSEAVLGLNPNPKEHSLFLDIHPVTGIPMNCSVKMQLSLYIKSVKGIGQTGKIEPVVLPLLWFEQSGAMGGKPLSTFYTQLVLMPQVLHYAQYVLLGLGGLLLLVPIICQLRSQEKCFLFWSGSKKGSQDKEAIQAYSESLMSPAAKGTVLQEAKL
Vif inh = HIV Vif self-association inhibitors, primary screen, imaging, HEK293T, single point | HEK293T cells, Vif self-association by quenched fluorescence, 24 h | inhibition, % at 7.49 µM | 0.35% of 340,000 active | AID 602346, 2012; in the data active means inhibition above about 50%, passing the limit was not always enough
SMARCA2 act = SMARCA2 (BRM) function activators, primary screen, cell-based, luminescence, high throughput; MG213 cells, MMTV-luciferase reporter, dexamethasone, overnight; activation, % at 9.1 µM; 1% of 370,000 active; in the data active means activation above about 7.8%;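 further: 0% = vehicle wells and 100% = reference activator wells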
H9c2 TAG inh = inhibitors of triacylglycerol accumulation, primary screen, cell-based, uHTS, fluorescence, H9c2. inhibition, % at 12.5 µM. 0.66% of 230,000 active. H9c2 cells, Nile Red lipid (TAG) fluorescence; cells loaded with 200 µM oleic acid. AID 651582, 2012;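 active means pattern-corrected inhibition of lipid staining of at least 50% with the nuclear-stain viability signal not falling by more than 50%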;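 further: 0% = DMSO wells and 100% = triacsin C control wells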
SR-BI uptake up = activators of SR-BI mediated DiI-HDL uptake, primary screen, ldlA[mSR-BI] CHO cells, DiI fluorescence | 3 h; 100 = double the neutral-control signal | 0.096% of 320,000 active | activation, % at 12.5 µM;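 active means mean replicate activation of at least 60% and every replicate at or above 60%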;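 further: 0% = median plate neutral-control signal and 100% = twice that signal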
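Material: SR-BI-overexpressing, LDLR-lacking CHO cells | Dosing: Single compound concentration, delivered by pin transfer | Probe or stimulus: Labelled HDL, 10 µg/mL | Signal: Bottom-read cell fluorescence after medium removal, ex 550/em 595 nm | Schedule: 3 h, 37 °C | Evaluation: HDL uptake via cellular fluorescence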
* = called active by the depositor; i = inactive; / = no result given.

SMILES | SR-BI DiI inh | Vif inh | SMARCA2 act | H9c2 TAG inh | SR-BI uptake up
C#CCNC(=O)C[C@H]1C[C@@]2(C(=O)OCC)CCCC3=C2N(CCC3)C1=O | / | / | -0.8 | / | /
CC(C)(C)c1cc(CCC(=O)NNC(=S)NC(=O)c2ccccc2)cc(C(C)(C)C)c1O | 70.7* | 3.6 | / | 17.5 | -70.7
O=S(=O)(c1ccc(F)cc1)c1snnc1-c1ccccc1 | -4.6 | 5.7 | -3.7 | -7.5 | 4.6
Cc1ccc(-c2[nH]nc(N)c2N=Nc2ccccc2C)cc1 | 75.9* | 1.2 | -2.2 | 39.1 | -75.9
O=C(COc1ccc(C(=O)O)cc1)Nc1cccc(C(F)(F)F)c1 | -12.8 | 4.5 | 2.6 | 7.5 | 12.8
Cn1c(COc2ccccc2)nnc1SCC(=O)Nc1ccc(S(=O)(=O)Nc2nccs2)cc1 | / | / | -1.0 | / | /
CSc1nc(N)c(C#N)c(-c2ccc(Cl)cc2)c1C#N | 11.6 | -6.3 | 1.2 | 7.0 | -11.6
C#CCOc1ccc(/C=N/O)cc1Cl | -84.2 | 0.3 | 0.1 | / | 84.2*
Cc1ccccc1C(=O)Nc1ccc(C(=O)N/N=C/c2ccc(F)cc2)cc1 | 84.2* | -2.8 | -0.8 | -7.0 | -84.2
CSCCC(NC(=O)c1ccccc1Cl)C(=O)NCCc1ccccn1 (stereo unspecified) | -5.3 | -4.5 | 0.3 | 4.3 | 5.3
CCOc1ccccc1Nc1nnc(SCC(=O)N(C)C2CCS(=O)(=O)C2)s1 (stereo unspecified) | 75.2* | 8.9 | -4.1 | 3.1 | -75.2
COc1cc2c(cc1OC)CSC1C(=O)N(C)C(SC2)C(=O)N1C | / | / | -1.5 | / | /
CCOc1ccc(Cn2ccnc2)cc1[N+](=O)[O-] | -19.6 | -0.6 | 12.6* | / | 19.6
C=CCN1C(=O)[C@H](CC(=O)NCCCOCCCC)[C@@]2(C(=O)OCC)CCCC=C12 | / | / | -1.9 | / | /
C[C@@H]1CN([C@@H](C)CO)C(=O)CCCn2nncc2CO[C@@H]1CN(C)C(=O)C1CC1 | / | / | -4.1 | / | /
Cc1cc(NS(=O)(=O)c2ccc(NC(=O)CSc3nnc(-c4ccccn4)n3-c3ccccc3)cc2)nc(C)n1 | / | / | -3.4 | / | /
COc1cc(/C=C\C(=O)NCc2ccc3[nH]c(C)cc3c2)cc(OC)c1OC | 75.5* | / | -7.5 | 41.3 | -75.5
O=C(Nc1ccc(Cl)cc1)c1nc[nH]c1C(=O)Nc1ccccc1F | / | -5.7 | -1.0 | 9.9 | /
O=C(N/N=C/c1cn(-c2ccccc2)nc1-c1ccc(F)cc1)c1ccc(Br)o1 | 87.0* | / | 0.3 | 37.4 | -87.0
CCOC(=O)c1c2c(n(-c3ccc(OC)cc3)c1C)C(=O)C(=O)c1ccccc1-2 | 69.8 | 8.4 | / | 71.0* | -69.8
C[C@@H]1CN([C@@H](C)CO)C(=O)CCCn2cc(nn2)CO[C@H]1CN(C)S(C)(=O)=O | / | / | -0.8 | / | /
O=C(COc1ccccc1)Nc1ccccc1N1CCN(c2ccc(F)cc2)CC1 | 80.0* | 1.0 | -1.1 | / | -80.0
O=C(c1ccc2c(c1)OCO2)N(CC1CCCO1)C1(C(=O)NC2CCCC2)CCCCC1 (stereo unspecified) | -19.2 | 69.5* | -1.2 | -12.9 | 19.2
COCc1cc(N2CCNC[C@H]2C)ccc1N1CCN(Cc2ccccc2)[C@@H](C)C1 | / | / | 0.6 | / | /
COc1cccc(C(=O)COc2ccc(NC(=O)c3ccccc3)cc2)c1 | 49.5 | -1.8 | 1.3 | 12.3 | -49.5
SMILES | SR-BI DiI inh | Vif inh | SMARCA2 act | H9c2 TAG inh | SR-BI uptake up
COC(=O)c1ccc2c(c1)C(C)(C)C(/C=C/c1ccccc1O)=[N+]2C | 75.5* | -1.6 | -0.2 | / | -75.5
O=c1c2c3nc4ccccc4nc3n(-c3ccc4c(c3)OCCO4)c2ncn1C1CCCC1 | -26.0 | / | -3.6 | 64.1* | 26.0
N#CCC(=O)Nc1ccc(C(=O)NNC(=S)NC2CCCCC2)cc1 | / | 124.2* | -2.6 | 9.8 | /
O=[N+]([O-])c1ccc(O)c(/C=N/Nc2ccc(Cl)nn2)c1 | 106.2* | -1.5 | -4.1 | -68.9 | -106.2
NC(=O)c1c(N)[nH]c(C(=O)c2ccccc2)c1-c1ccc(Cl)cc1Cl | / | / | 1.4 | / | /
COc1ccc(CCNC(=O)c2ccc(CNS(=O)(=O)c3cc(C)ccc3C)cc2)cc1OC | 78.9* | -13.6 | -2.4 | 27.9 | -78.9
